Experiment [1] deals with Mycobacterium tuberculosis. In words: Antimycobacterial activity against Mycobacterium tuberculosis H37Rv at 16 ug/mL by microplate alamar blue assay. In kind it is functional. On the technique in general: Alamar Blue is a resazurin reagent that responds to reducing activity.
The subject of experiment [2] is Mycobacterium tuberculosis. In words: Antimycobacterial activity against Mycobacterium tuberculosis H37Rv at 32 ug/mL by microplate alamar blue assay. In kind it is functional.
Experiment [3] has as its system Mycobacterium tuberculosis. Put plainly: Antimycobacterial activity against Mycobacterium tuberculosis H37Rv at 8 ug/mL by microplate alamar blue assay. In kind it is functional.
The subject of a further experiment is Vero. In words: Cytotoxicity against african green monkey Vero cells. In kind it is cell-based. Particulars: Chlorocebus sabaeus. An outline of the steps:
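Cytotoxicity tested on VERO cells (ATCC CCL-81) in parallel with the MIC work. Read-out is IC50 in μg/mL.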

The subject of experiment [4] is Mycobacterium tuberculosis. Put plainly: Antimycobacterial activity against Mycobacterium tuberculosis H37Rv at 128 ug/mL by microplate alamar blue assay. It is filed as functional.
The subject of experiment [5] is Mycobacterium tuberculosis. Put plainly: Antimycobacterial activity against Mycobacterium tuberculosis H37Rv at 64 ug/mL by microplate alamar blue assay. It is filed as functional.
Experiment [6] has as its system Mycobacterium tuberculosis. Put plainly: Antimycobacterial activity against Mycobacterium tuberculosis H37Rv by microplate alamar blue assay. It is filed as functional.
In experiment [7] the test system is Mycobacterium tuberculosis. Put plainly: Antimycobacterial activity against Mycobacterium tuberculosis H37Rv at 4 ug/mL by microplate alamar blue assay. In kind it is functional.
The subject of experiment [8] is Mycobacterium tuberculosis. In words: Antimycobacterial activity against Mycobacterium tuberculosis H37Rv at 2 ug/mL by microplate alamar blue assay. It is filed as functional.
Experiment [9] can be described thus: Selectivity index, ratio of IC50 for against african green monkey VERO cells to MIC for Mycobacterium tuberculosis H37Rv. It is filed as functional.

As a reminder, the inhibition is the relative decrease from the control value, in per cent. Broadly, the IC50 is the point on the concentration scale where inhibition reaches its midpoint. Broadly, the MIC is the smallest concentration in the dilution series that meets the test's criterion for growth inhibition.

In brackets after ≈: the same amount, converted by molar mass.

Regarding `CC(C)[C@@H](C)[C@]1(C)C[C@@H]1[C@@H](C)[C@H]1CC[C@H]2[C@@H]3C(C=O)=C4C[C@@H](O)CC[C@]4(C)[C@H]3CC[C@]12C`, the inhibition at 16 µg/mL in experiment [1] is 96%. Besides, the inhibition at 32 µg/mL in experiment [2] amounted to 98%. For the same molecule, the inhibition at 8 µg/mL in experiment [3] turned out to be 81%. The molecule also displayed an IC50 in the experiment on Vero of 54.7 µg/mL (≈ 124 µM). In experiment [4], the inhibition at 128 µg/mL was 99%. Further, the inhibition at 64 µg/mL in experiment [5] came to 99%. In experiment [6], this molecule gave an MIC of 12.7 µg/mL (≈ 28.8 µM). Moreover, the inhibition at 4 µg/mL in experiment [7] worked out at 33%. The inhibition at 2 µg/mL in [8] worked out at 17%. The “Selectivity Index” value in experiment [9] is 4.3.

Regarding `CC(C)CCC[C@@H](C)[C@H]1CC[C@H]2[C@@H]3C(C=O)=C4C[C@@H](O)CC[C@]4(C)[C@H]3CC[C@]12C`, the inhibition at 16 µg/mL in experiment [1] was 96%. Further, the inhibition at 32 µg/mL in experiment [2] amounted to 99%. Further, in experiment [3], the inhibition at 8 µg/mL is 51%. In addition, the IC50 with Vero is > 128 µg/mL. For the same molecule, in experiment [4], the inhibition at 128 µg/mL came to 99%. Moreover, the inhibition at 64 µg/mL in experiment [5] was 99%. The same molecule gave an MIC in experiment [6] of 15 µg/mL (≈ 37.4 µM). In experiment [7], the inhibition at 4 µg/mL worked out at 34%. For the same molecule, the inhibition at 2 µg/mL in [8] was 10%. For the same molecule, the “Selectivity Index” value in experiment [9] is listed as >9.

Take `CCC(CC[C@@H](C)[C@H]1CC[C@H]2[C@@H]3CC=C4C[C@@H](O)CC[C@]4(C)[C@H]3CC[C@]12C)C(C)C` (single isomer, unassigned) [BETA-SITOSTEROL]: the inhibition at 16 µg/mL in [1] came to 32%. Also, the inhibition at 32 µg/mL in experiment [2] came out at 31%. In addition, in experiment [3], the inhibition at 8 µg/mL amounted to 7%. Also, the half-maximal inhibitory concentration (IC50) in the experiment on Vero is > 128 µg/mL. The inhibition at 128 µg/mL in experiment [4] was determined as 45%. Besides, the inhibition at 64 µg/mL in [5] was 48%. In addition, the MIC in experiment [6] was > 128 µg/mL. The inhibition at 4 µg/mL in experiment [7] is 8%. For the same molecule, the inhibition at 2 µg/mL in experiment [8] is -1%.

Consider `CC(C)[C@@H](C)CC[C@@H](C)[C@H]1CC[C@H]2[C@@H]3C(C=O)=C4C[C@@H](O)CC[C@]4(C)[C@H]3CC[C@]12C`, for which, in experiment [1], the inhibition at 16 µg/mL is 99%. Moreover, the inhibition at 32 µg/mL in experiment [2] worked out at 99%. The inhibition at 8 µg/mL in [3] came to 97%. In the experiment with Vero, this molecule registered an IC50 of 42.3 µg/mL (≈ 102 µM). The inhibition at 128 µg/mL in experiment [4] amounted to 99%. Also, in experiment [5], the inhibition at 64 µg/mL stood at 100%. The same molecule yielded an MIC in experiment [6] of 3.9 µg/mL (≈ 9.4 µM). Moreover, the inhibition at 4 µg/mL in [7] was determined as 94%. Besides, the inhibition at 2 µg/mL in [8] worked out at 39%. Further, the “Selectivity Index” value in experiment [9] is on record as 10.8.

Regarding `CO[C@H]1/C=C/O[C@@]2(C)Oc3c(C)c(O)c4c(O)c(c(/C=N/N5CCN(C)CC5)c(O)c4c3C2=O)NC(=O)/C(C)=C\C=C\[C@H](C)[C@H](O)[C@@H](C)[C@@H](O)[C@@H](C)[C@H](OC(C)=O)[C@@H]1C` [RIFAMPIN], the inhibition at 16 µg/mL in [1] came to 99%. For the same molecule, the inhibition at 32 µg/mL in experiment [2] worked out at 100%. In addition, the inhibition at 8 µg/mL in experiment [3] is 94%. The inhibition at 128 µg/mL in experiment [4] is 100%. Further, the inhibition at 64 µg/mL in [5] is 100%. Also, inhibition of growth in [6] (MIC) required 0.06 µg/mL (≈ 0.0729 µM). For the same molecule, in experiment [7], the inhibition at 4 µg/mL was 73%.

Take `CC(C)C(=O)CC[C@@H](C)[C@H]1CC[C@H]2[C@@H]3C(C=O)=C4C[C@@H](O)CC[C@]4(C)[C@H]3CC[C@]12C`: the inhibition at 16 µg/mL in experiment [1] is 92%. Moreover, the inhibition at 32 µg/mL in experiment [2] was 96%. In experiment [3], the inhibition at 8 µg/mL stood at 83%. Also, 43.8 µg/mL (≈ 106 µM) corresponded to half-maximal inhibition in the experiment with Vero (IC50). For the same molecule, the inhibition at 128 µg/mL in experiment [4] was found to be 99%. In experiment [5], the inhibition at 64 µg/mL is 100%. In addition, in [6], the MIC came out at 13.6 µg/mL (≈ 32.8 µM). Moreover, the inhibition at 4 µg/mL in experiment [7] was 67%. In addition, in experiment [8], the inhibition at 2 µg/mL came to 52%. In experiment [9], the “Selectivity Index” value was 3.2.

With `CC(C)[C@@H](C)[C@]1(C)C[C@@H]1[C@@H](C)[C@H]1CC[C@H]2[C@@H]3CC=C4C[C@@H](O)CC[C@]4(C)[C@H]3CC[C@]12C`, in [1], the inhibition at 16 µg/mL was 10%. Further, the inhibition at 32 µg/mL in [2] came out at 13%. In addition, in the experiment on Vero, the IC50 is > 128 µg/mL. Moreover, in experiment [4], the inhibition at 128 µg/mL is 38%. In addition, the inhibition at 64 µg/mL in experiment [5] is 18%. For the same molecule, the MIC in experiment [6] is > 128 µg/mL.

For the molecule `C=C(CC[C@@H](C)[C@H]1CC[C@H]2[C@@H]3CC=C4C[C@@H](O)CC[C@]4(C)[C@H]3CC[C@]12C)C(C)C`, in [1], the inhibition at 16 µg/mL came to 33%. Also, the inhibition at 32 µg/mL in [2] is 43%. Moreover, the IC50 with Vero is > 128 µg/mL. Further, the inhibition at 64 µg/mL in experiment [5] is 40%. In [6], this molecule registered an MIC of 120 µg/mL (≈ 301 µM).

Consider `CC(C)[C@@H](C)CC[C@@H](C)[C@H]1CC[C@H]2[C@@H]3CC=C4C[C@@H](O)CC[C@]4(C)[C@H]3CC[C@]12C`, for which, in [1], the inhibition at 16 µg/mL worked out at 21%. Also, the inhibition at 32 µg/mL in [2] worked out at 31%. The inhibition at 8 µg/mL in experiment [3] is 23%. The IC50 in the experiment on Vero is > 128 µg/mL. The inhibition at 128 µg/mL in [4] was 58%. Besides, the inhibition at 64 µg/mL in experiment [5] was found to be 41%. Further, the MIC in experiment [6] is > 128 µg/mL. Besides, the inhibition at 4 µg/mL in experiment [7] was determined as 14%. The inhibition at 2 µg/mL in experiment [8] is 15%.

For the molecule `C=C(CC[C@@H](C)[C@H]1CC[C@H]2[C@@H]3C(C=O)=C4C[C@@H](O)CC[C@]4(C)[C@H]3CC[C@]12C)C(C)C` [PARGUESTEROL A], the inhibition at 16 µg/mL in experiment [1] was determined as 105%. The inhibition at 32 µg/mL in [2] stood at 99%. The inhibition at 8 µg/mL in experiment [3] was determined as 91%. Also, inhibition in the experiment on Vero was half-maximal at 51 µg/mL (≈ 124 µM) (IC50). In addition, the inhibition at 128 µg/mL in experiment [4] worked out at 99%. In addition, the inhibition at 64 µg/mL in experiment [5] came out at 99%. In experiment [6], this molecule yielded an MIC of 7.8 µg/mL (≈ 18.9 µM). Also, the inhibition at 4 µg/mL in experiment [7] is 69%. The inhibition at 2 µg/mL in experiment [8] came to 52%. The “Selectivity Index” value in experiment [9] stood at 6.5.

Regarding `CC(C)CCC[C@@H](C)[C@H]1CC[C@H]2[C@@H]3CC=C4C[C@@H](O)CC[C@]4(C)[C@H]3CC[C@]12C` [CHOLESTEROL], the inhibition at 16 µg/mL in experiment [1] came out at 33%. Moreover, the inhibition at 32 µg/mL in experiment [2] amounted to 13%. Further, in the experiment on Vero, the IC50 was > 128 µg/mL. The inhibition at 128 µg/mL in experiment [4] turned out to be 57%. Besides, the inhibition at 64 µg/mL in [5] was 24%. Further, in experiment [6], the MIC was > 128 µg/mL.

Turning to `CC[C@@H](CC[C@@H](C)[C@H]1CC[C@H]2[C@@H]3C(C=O)=C4C[C@@H](O)CC[C@]4(C)[C@H]3CC[C@]12C)C(C)C`, the inhibition at 16 µg/mL in experiment [1] was 98%. Also, in experiment [2], the inhibition at 32 µg/mL came out at 99%. Further, the inhibition at 8 µg/mL in [3] is 99%. The same molecule showed an IC50 in the experiment on Vero of 26.6 µg/mL (≈ 62 µM). Moreover, the inhibition at 128 µg/mL in [4] came out at 99%. In addition, the inhibition at 64 µg/mL in experiment [5] came out at 99%. This molecule had an MIC in [6] of 3.8 µg/mL (≈ 8.86 µM). The inhibition at 4 µg/mL in experiment [7] came out at 97%. In addition, the inhibition at 2 µg/mL in experiment [8] was 29%. The “Selectivity Index” value in experiment [9] is reported as 7.

These data come from ChEMBL document CHEMBL1142462, “Synthesis and in vitro biological evaluation of ring B abeo-sterols as novel inhibitors of Mycobacterium tuberculosis” (Bioorg Med Chem Lett, 2008).
